Source: PubChem
INS-1E GSIS act: GLuc luminescence reporter in INS-1E cells, primary screen for activators of glucose-dependent secretion of insulin; INS-1E GLuc reporter insulin secretion, 2-3 h; activation, % at 16.6 µM; 370,000 compounds, 0.61% hits; AID 743287;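 active means lowest replicate activation of at least 40%, so every replicate reaches that level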;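 further: 0% = median of neutral control wells and 100% = median of IBMX positive control wells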
E-selectin induc: E-selectin induction on HUVECs; HUVEC E-selectin immunofluorescence imaging; normalized: neutral wells 0, TNF-alpha wells 100; 260,000 compounds, 0.37% hits; P16581; activation, % at 7.58 µM;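 active means mean E-selectin-positive cell signal at least 10% of the positive control, reached in at least 60% of replicates, without over 20% cell loss; inconclusive means no rule given, readout overlaps actives, possibly toxicity-flagged; inactive means the rest, including those meeting only one limit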
Target sequence (P16581 whole entry, looked up): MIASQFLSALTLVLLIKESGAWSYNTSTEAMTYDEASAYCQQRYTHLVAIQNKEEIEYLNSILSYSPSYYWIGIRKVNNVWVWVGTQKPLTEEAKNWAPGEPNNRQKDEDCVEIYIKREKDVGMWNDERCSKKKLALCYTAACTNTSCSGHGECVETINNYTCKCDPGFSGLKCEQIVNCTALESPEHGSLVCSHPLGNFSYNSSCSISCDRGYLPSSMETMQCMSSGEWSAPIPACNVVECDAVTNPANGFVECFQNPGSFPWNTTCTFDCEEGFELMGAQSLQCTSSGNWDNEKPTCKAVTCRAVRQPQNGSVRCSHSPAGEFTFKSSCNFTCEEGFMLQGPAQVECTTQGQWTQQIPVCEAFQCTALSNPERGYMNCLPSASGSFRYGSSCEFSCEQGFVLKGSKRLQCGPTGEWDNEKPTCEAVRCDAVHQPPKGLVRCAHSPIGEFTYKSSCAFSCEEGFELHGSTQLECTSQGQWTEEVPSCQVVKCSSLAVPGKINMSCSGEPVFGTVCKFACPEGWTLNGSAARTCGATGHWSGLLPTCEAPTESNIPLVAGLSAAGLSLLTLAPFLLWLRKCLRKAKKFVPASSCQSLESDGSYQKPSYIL
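Material: HUVEC primary endothelial cells; Amount: 3,000 cells per well; Dosing: single concentration; Medium: EGM-2 growth medium on 0.1% gelatin-coated wells; Read-out basis: percent E-selectin-positive cells; Signal: immunofluorescence imaging; Control set: TNF-alpha, DMSO.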
DENV2 CPE: DENV2-induced cell death inhibition; AID 651640; CPE inhibition, % at 9.99 µM; 350,000 compounds, 1.7% hits; DENV2-infected cells, cytopathic effect rescue, plate reader; in the data active means CPE inhibition above about 20%, passing the limit was not always enough; inconclusive means no clear call, values can overlap the other calls; tested in BHK-21 cells;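 further: 0% = median of neutral control wells and 100% = median of positive control wells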
miR122 inh: blocks miR-122 activity in Huh7 sensor cells | Huh7 miR-122 Renilla luciferase sensor, 48 h; neutral wells = 0, positive control = 100 | activation (reporter increase), % at 12.5 µM | 340,000 compounds, 0.3% hits;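 active means mean replicate activation score at least 90 and every replicate individually at or above 90; inconclusive means only one of the two criteria met; inactive means neither criterion met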;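 further: higher luciferase means less miR-122 activity so hits act as miR-122 inhibitors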
F508del corr: correctors of CFTR F508del function in bronchial epithelial cells; CFBE cells, YFP halide quenching; stimulated with forskolin plus potentiator P3; % fluorescence drop versus neutral controls; activity (quench increase), % at 7.58 µM; 350,000 compounds, 0.36% hits;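 active means mean added fluorescence quench of at least 8% versus neutral control, with both replicates also reaching 8%; inconclusive means only one of the mean or replicate conditions met; inactive means mean below 8% and not both replicates reaching 8%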;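 further: cells transiently co-express mutant CFTR-F508del with the halide-sensitive YFP; corrector assay measuring rescue of mutant channel to the surface after 24 h compound exposure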
ERAP1 inh: ERAP1 (human) enzyme inhibition; Q9NZ08; recombinant ERAP1, Leu-AMC fluorescence, 60 min; inhibition, % at 10.7 µM; 340,000 compounds, 0.15% hits; AID 652197;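 active means mean replicate inhibition of at least 30%, or all replicates individually reaching that 30% level; inactive means mean below 30% and not every replicate reaching it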;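 further: 0% = neutral control wells and 100% = L-leucinethiol positive control wells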
Starred values were filed as active, the others as inactive; ? = inconclusive; / = not tested or not shown; ! = repeats disagree; [ ] = remark or other dose. The list is not random: actives were taken first. Their share in the collection is about 2.6%.

SMILES	INS-1E GSIS act	E-selectin induc	DENV2 CPE	miR122 inh	F508del corr	ERAP1 inh
Cc1ccc(S(=O)(=O)Nc2ccc3c(c2)CC(=O)N([C@@H](C)CO)C[C@H](C)[C@@H](CN(C)C(=O)NC2CCCCC2)O3)cc1	9.5	0.2	0.5	-6.9[16.7 µM]	-3.3	0.6
O=C(NCc1ccncc1)c1ccc2nc([C@@H]3O[C@H](CO)[C@H](O)[C@H](O)[C@H]3O)[nH]c2c1	/	-0.1	-0.8	-7.2	-0.8	-4.0
CN(C)Cc1cn(CC[C@@H]2CC[C@H](NC(=O)Nc3ccccc3F)[C@H](CO)O2)nn1	0.2	-0.3	0.9	/	-1.8	3.0
O=C(Cc1ccccc1)N1CC[C@H]2[C@H](CO)Nc3ccc(-c4ccccc4)cc3[C@H]21	-0.9	1.3	2.8	26.9[16.7 µM]	-1.5	2.1
Cc1ccc(C(=O)NC(=S)Nc2ccc(CN3CCCCC3)cc2)c(C)c1	4.5	26.1*	5.4	-9.9	-3.9	0.5
CC(=O)Nc1nc(C)c(-c2csc(Nc3cccc([N+](=O)[O-])c3)n2)s1	134.1*	/	/	-23.4	/	/
C#CCOCCOCCOCCNc1nc(N2CCN(C(=O)CCCCCCCCCCNC(=O)[C@H](CO)n3cc(CCCSC)nn3)CC2)nc(N2CCN(C(=O)CCCCCCCCCCNC(=O)[C@H](CO)n3cc(CCCSC)nn3)CC2)n1	-23.8	-0.1	121.4*	/	-2.3	-4.5
O=C(NCC[C@@H]1CC[C@H](NC(=O)C2CCOCC2)[C@H](CO)O1)Nc1ccc(Cl)cc1	11.0	0.2	-10.0	/	-1.9	1.5
COCC(=O)Nc1ccc2c(c1)C(=O)N(C)C[C@@H](OC)[C@H](C)CN(C(C)=O)[C@@H](C)CO2	19.7	0.3	32.2*	30.6[16.7 µM]	-1.8	-2.9
CN(C)CC(=O)N1[C@H](C#N)[C@H](c2ccc(-c3cccc(C(=O)N(C)C)c3)cc2)[C@@H]1CO	-3.8	-0.1	?	/	-2.3	-0.8
O=C(C1CCCC1)N1[C@H](CO)[C@@H]2c3ccccc3NC[C@@H]21	-0.6	0.0	-6.7	/	1.1	-0.9
Cc1ccc(S(=O)(=O)Nc2ccc3c(c2)CC(=O)N([C@H](C)CO)C[C@H](C)[C@@H](CN(C)C(=O)Nc2ccc(F)cc2)O3)cc1	12.1	0.9	16.2	-4.0[16.7 µM]	-1.2	1.7
CCCCCCn1c(-c2cccs2)n[nH]c1=S	45.8*	/	0.8	-1.6	-0.2	4.0
O=C1NCCc2c1[nH]c1ccc([N+](=O)[O-])cc21	16.4	/	-9.5	/	11.4*	-2.1
CN(C)CC(=O)N1[C@H](C#N)[C@H](c2ccc(-c3ccc(C(=O)N(C)C)cc3)cc2)[C@H]1CO	4.5	0.1	37.5*	/	-2.0	0.1
CC1(C)Oc2ccc3ccc(=O)oc3c2-c2cnoc21	8.4	-0.2	3.3	/	-0.1	56.5*
COc1ccccc1CN(C)C[C@@H]1OCc2ccccc2-c2c(n(C)c3ccccc23)C(=O)N([C@@H](C)CO)C[C@@H]1C	1.9	-3.4	-1.7	/	-1.7	3.1
CC(C)NC(=O)C1(C)CN(S(C)(=O)=O)CC(=O)N1CCCN1CCOCC1 (stereo unspecified)	43.7*	0.7	-6.6	/	1.6	-1.3
CCC(=O)NC[C@@H]1[C@@H](c2ccc(-c3ccc(OC)cc3)cc2)[C@@H](CO)N1C(C)=O	-2.2	0.1	42.1*	/	-4.5	-1.1
COc1cc2sc3ccc(C#Cc4ccc(N)cc4)cc3c(=O)c2cc1OC	58.2*	1.4	/	/	-0.2	/
COc1cccc(-c2cnc3c(NC(C)=O)cc(-c4ccc(OC)c(OC)c4)cn23)c1	-3.7	0.0	11.9	4.7	0.6	8.1
C#CCOCCOCCOCCNc1nc(N2CCN(C(=O)Cn3cc(CCO)nn3)CC2)nc(N2CCN(C(=O)[C@H]([C@@H](C)O)n3cc(CCCCN)nn3)CC2)n1	/	0.3	21.0*	/	-0.3	/
O=C(c1ccc(NC2=NC3CS(=O)(=O)CC3S2)cc1)N1CCN(c2ccccc2)CC1 (stereo unspecified)	/	-0.7	-0.1	/	-4.5	-1.1
O=[N+]([O-])c1cccc(/C=C/c2nc[nH]c2[N+](=O)[O-])c1	40.2*	-0.5	-6.6	-2.3	-2.2	-3.5
Cc1cc(C)c(NS(=O)(=O)c2cccc3cccnc23)c(C)c1	-1.1	/	9.4	4.9	/	1.2
SMILES	INS-1E GSIS act	E-selectin induc	DENV2 CPE	miR122 inh	F508del corr	ERAP1 inh
CC=Cc1ccc2n(c1=O)C[C@@H]1[C@@H](CO)[C@H](C(=O)NCc3ccccn3)[C@H]2N1CCC (mixture of isomers)	7.9	-1.7	-4.3	-2.9[16.7 µM]	3.7	-0.1
COC(=O)C1=C(C)N(Cc2cccc(C(F)(F)F)c2)C(=NCc2ccc3c(c2)OCO3)NC1c1ccc(Cl)cc1 (stereo unspecified)	145.9*	-0.2	14.6	/	-0.8	-1.0
C[C@H]1CN([C@@H](C)CO)S(=O)(=O)c2ccc(C3=CCCCC3)cc2O[C@H]1CN(C)C(=O)C1CCOCC1	1.3	1.6	15.0	1.2[16.7 µM]	-0.3	0.6
Cc1cccc2c1NC1(CCCC1)CC2C (stereo unspecified)	14.8	187.9*	-13.6	0.3	0.6	-0.7
COc1cccc(NC(=O)N2CC(=O)N3[C@H](C2)[C@@H](c2ccc(C4=CCCC4)cc2)[C@@H]3CO)c1	-20.4	0.0	?	/	-0.1	-1.9
C[C@@H](CN1C2=NC[C@H](Cc3ccccc3)N2C[C@H]1Cc1ccc(O)cc1)NC(=O)CCC1CCCCC1	-32.9	-0.1	40.8*	/	1.3	0.3
CC(C)CC#Cc1cnc2c(c1)C(=O)N([C@H](C)CO)C[C@H](C)[C@H](CN(C)C(=O)Cc1ccncc1)O2	1.4	0.4	-2.3	-9.5[16.7 µM]	/	0.1
Cc1cc(NC(=O)CCC(=O)N(c2ccccc2)C(C(=O)NC2CCCC2)c2ccc(F)cc2)no1 (stereo unspecified)	10.9	36.3*	-5.4	1.7	-0.2	-1.7
C=CCn1c(SCC(=O)N2CCN(c3ccccc3)CC2)nc2c([nH]c3ccccc32)c1=O	4.5	0.5	-3.1	4.7	-3.1	-2.0
N#CC1c2ccccc2-c2ccccc2N1C(=O)c1ccccc1 (stereo unspecified)	21.2	3.1	1.0	98.2*	10.7*	3.9
COC(=O)C[C@@H]1C[C@@H]2c3cc(NS(=O)(=O)c4ccc(OC)cc4)ccc3O[C@@H]2[C@@H](CO)O1	-2.7	0.0	6.4	2.4[16.7 µM]	0.3	/
Cc1cccc(N2CCN(C(=O)c3nn(C)c4c3CS(=O)(=O)c3ccccc3-4)CC2)c1C	2.5	/	35.9*	-1.4	-2.8	-3.3
c1cncc(CNc2ncnc3sc4c(c23)CCCC4)c1	4.8	-2.3	9.8	/	5.2	4.4
CCOC(CNC(=O)c1cc2c(=O)n(CC)c3ccccc3c2s1)OCC	13.4	-0.1	13.9	-2.6	-1.6	1.7
CC[N+]1(CC(O)COC2CC(C)CC(C)(C)C2)CCOCC1 (stereo unspecified)	-5.0	/	4.8	11.6	-2.6	107.5*
COc1ccccc1CN1CC(C(=O)NCc2nc3ccccc3n2C)CCC1=O (stereo unspecified)	3.4	0.5	5.8	-2.0	3.1	-1.6
Cc1ccc(S(=O)(=O)Nc2ccc3c(c2)C(=O)N([C@H](C)CO)C[C@@H](C)[C@@H](CN(C)S(C)(=O)=O)OCCCC[C@H](C)O3)cc1	5.1	-0.2	13.3	-4.8[16.7 µM]	-3.2	4.1
CO[C@H]1CN(C)C(=O)c2cc(NC(C)=O)ccc2OC[C@H](C)N(C(=O)CC2CC2)C[C@@H]1C	-11.3	0.0	35.9*	6.4[16.7 µM]	-1.2	-0.6
CCOc1cc(CNCCN2CCOCC2)ccc1OCc1ccccc1Cl	-16.4	/	28.9*	-10.5	0.9	0.4
COc1ccc2o/c(=N\O)c(C(=O)Nc3ccc(C)cc3)cc2c1	-60.1	0.0	25.2*	/	-1.5	0.2
COC(=O)C1=C(C)N(Cc2ccc(C(F)(F)F)cc2)C(=NCc2ccccc2)NC1c1cccc(Cl)c1 (stereo unspecified)	/	-0.4	-3.7	/	1.7	-1.3
